Screens from PubChem.
CHRM4 antagonist: human M4 muscarinic receptor antagonists, primary screen, CHO cells, Fluo-8 calcium fluorescence | Muscarinic acetylcholine receptor M4 (Homo sapiens), P08173 | CHO-hM4 cells, ACh EC80 | inhibition, % at 3 µM | 360,000 compounds, 0.73% hits;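 active = inhibition above its plate's cutoff, the mean inhibition of sample wells plus 3 SD, cut at about 27% in these data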;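 note: 0% = acetylcholine EC80 with DMSO and 100% = DMSO without agonist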
Target sequence (P08173 whole entry, looked up): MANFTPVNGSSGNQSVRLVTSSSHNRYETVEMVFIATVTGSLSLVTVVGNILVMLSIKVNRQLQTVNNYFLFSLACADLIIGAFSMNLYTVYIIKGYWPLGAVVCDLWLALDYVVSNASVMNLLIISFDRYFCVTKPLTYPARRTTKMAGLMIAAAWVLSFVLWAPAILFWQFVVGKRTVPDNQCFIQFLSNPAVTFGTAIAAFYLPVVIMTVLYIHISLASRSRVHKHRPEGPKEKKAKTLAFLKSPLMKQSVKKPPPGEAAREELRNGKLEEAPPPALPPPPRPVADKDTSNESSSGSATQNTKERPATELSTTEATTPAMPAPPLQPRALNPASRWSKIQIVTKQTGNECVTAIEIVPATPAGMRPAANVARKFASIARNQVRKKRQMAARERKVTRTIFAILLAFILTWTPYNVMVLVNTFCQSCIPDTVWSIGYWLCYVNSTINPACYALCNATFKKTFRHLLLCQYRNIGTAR
M5 antag: human M5 muscarinic receptor antagonists, primary screen, CHO cells, Fluo-8 calcium fluorescence; AID 624040, 2012; CHO-hM5 cells, ACh EC80; 360,000 compounds, 0.59% hits; inhibition, % at 3 µM;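 active = inhibition above a per-plate cutoff, the mean of that plate's test compounds plus 3 SD, cut at about 27% in these data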;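 note: 0% = acetylcholine EC80 with DMSO and 100% = DMSO without agonist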
CHRM4 PAM: human M4 muscarinic receptor positive allosteric modulators, primary screen, CHO-K1 cells, Fluo-8 calcium fluorescence; activation, % at 3 µM; 360,000 compounds, 0.4% hits; CHO-K1 hM4/Gqi5, ACh EC20; 0% = ACh EC20, 100% = maximal ACh; AID 624126, 2012;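 active = activation above its plate's cutoff, the mean activation of sample wells plus 3 SD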
CHRM5 PAM: human M5 muscarinic receptor positive allosteric modulators, primary screen, CHO-K1 cells, Fluo-8 calcium fluorescence; Muscarinic acetylcholine receptor M5 (Homo sapiens), P08912; CHO-K1 hM5, ACh EC20 PAM; 0% = ACh EC20, 100% = ACh EC100; activation, % at 3 µM; 360,000 compounds, 0.3% hits; AID 624038, 2012;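 active = activation above the run cutoff, the mean activation of all test compounds plus 3 SD, cut at about 18% in these data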
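Probe or stimulus: acetylcholine, EC20 level; Assay system: human M5 receptor in CHO-K1 cells; Schedule: compound preincubation 140 s before EC20 acetylcholine addition; Technique: intracellular calcium via Fluo-8 fluorescence; Dosing: single-point, 3 µM nominal; Read-out basis: percent activation from peak-over-basal fluorescence ratio, scaled EC20-to-EC100 acetylcholine; Repeats: one well per compound, no replicates.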
M5 ag: human M5 muscarinic receptor agonists, primary screen, CHO-K1 cells, Fluo-8 calcium fluorescence; Muscarinic acetylcholine receptor M5 (Homo sapiens), P08912; CHO-K1 hM5 cells; 0% DMSO wells, 100% maximal acetylcholine response; 360,000 compounds, 0.19% hits; activation, % at 3 µM;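 active = activation above the run's mean over test compounds plus 3 SD, cut at about 23% in these data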;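 note: signal is peak over basal fluorescence ratio across the kinetic read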
M4 ag: human M4 muscarinic receptor agonists, primary screen, CHO-K1 cells, Fluo-8 calcium fluorescence; Muscarinic acetylcholine receptor M4 (Homo sapiens), P08173; CHO-K1 hM4/Gqi5; vehicle 0%, full acetylcholine response 100%; activation, % at 3 µM; 360,000 compounds, 0.14% hits; AID 624127, 2012;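 active = activation above the run mean over all test wells plus 3 SD, cut at about 32% in these data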;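 note: peak over basal fluorescence ratio per well then scaled between controls; 0% = DMSO wells and 100% = acetylcholine at EC100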
Active calls of the source: *. Only some compounds are listed: those with a hit (about 1.8% of all), similar ones and a draw of the others.

SMILES | CHRM4 antagonist | M5 antag | CHRM4 PAM | CHRM5 PAM | M5 ag | M4 ag
Cc1ccccc1OCc1nnc(SCc2nc3ccccc3c(=O)[nH]2)n1C | 49* | 3 | -15 | -3 | 0 | -1
CCCN=C1N(CC)C[C@@H]2[C@@H]3C(=O)N(C)C(=O)[C@@H]3[C@](C)(C(=O)OC)N12 | -3 | -2 | 10 | 1 | 0 | -1
CC(N)=Nc1ccc([N+](=O)[O-])cc1 | -4 | -3 | 0 | 1 | -1 | 0
CCN(C(=O)CSc1nnnn1C)c1c(N)n(Cc2ccccc2)c(=O)[nH]c1=O | 2 | -4 | 1 | -1 | 2 | 2
CC(OCCN1CCCC1)(c1ccc(F)cc1)c1ccc(F)cc1 | 47* | 36* | -38 | -20 | -7 | 4
Cc1ccc2c(c1C)NC(C(=O)O)C1CC=CC21 (stereo not given) | 13 | -17 | 6 | 12 | 4 | 0
OCC[C@@H]1C[C@H](O)[C@@H](O)[C@@]2(OCc3ccc(CO)cc32)O1 | -4 | -11 | -1 | 2 | 3 | 0
Cn1c(NNC(=O)C(c2ccccc2)c2ccccc2)cc(=O)n(C)c1=O | 6 | -3 | 7 | 6 | 4 | -1
Cc1cccc(NC(=O)Nc2ccc(Cl)cc2)n1 | 0 | 0 | 0 | -1 | 1 | 1
CCc1cc(=O)oc2cc(OCC(=O)N(CC)CC)c(Cl)cc12 | -5 | -5 | 5 | -4 | 0 | 1
NS(=O)(=O)c1ccc(CCNC(=O)C2CC(=O)N(Cc3ccccc3Cl)C2)cc1 (stereo not given) | 4 | 6 | 8 | 6 | -1 | 1
O=C(NCc1ccc2c(c1)OCO2)c1nnc(Cc2ccc(F)cc2)o1 | -5 | -3 | 9 | -5 | 0 | 2
COC(=O)NNC(=O)C(C)Oc1ccc(Cl)cc1Cl (stereo not given) | 6 | -5 | 30* | 1 | -2 | 1
Cc1ccc(Cl)cc1N1CCN(Cc2cc(=O)n3ccsc3n2)CC1 | -17 | -14 | 2 | 19* | 0 | 5
O=S1(=O)C[C@@H](N2CCN(c3ccccn3)CC2)[C@H](COCc2ccccc2)N1 | -11 | -5 | 10 | 0 | 1 | 1
N#CC/C(N)=N/Nc1nc2ccccc2nc1Cc1ccccc1 | 6 | 10 | -7 | 0 | 0 | 1
Cc1ccc(N/C(SCc2ccccc2C)=C(/C#N)C(=O)NCc2ccco2)cc1C | 27* | 4 | -21 | -10 | -4 | 0
CCOc1ncccc1C(=O)Nc1ccc(OC)c(S(=O)(=O)N2CCOCC2)c1 | -5 | 8 | 12 | -3 | 2 | 1
COc1ccc(C2SCC(=O)N2c2c(C)n(C)n(-c3ccccc3)c2=O)cc1OC (stereo not given) | -7 | 0 | 7 | 33* | 5 | 1
Cc1nc2ccccc2n1CC(=O)NCCN1CCOCC1 | 32* | 0 | 28 | 1 | 1 | 1
Cc1cc(C(=O)OCC(=O)N2CCOCC2)c2ccccc2n1 | -10 | -4 | 19* | -5 | -3 | 1
O=C(c1ccccc1)N1CCCc2ccccc21 | -2 | -11 | 1 | 10 | -2 | 1
Cc1cccc(N2CCN(CC(=O)Nc3ccc(S(=O)(=O)N4CCOCC4)cc3)CC2)c1C | 6 | 34* | -7 | -12 | 3 | 19
Cc1ccc(C(c2sc3nc(C)nn3c2O)N2CC(C)OC(C)C2)cc1 (stereo not given) | 3 | -4 | -1 | 4 | -7 | 0
CCN(CC)CCNC(=O)C12CC3CC(CC(C3)C1)C2 | 42* | -3 | -13 | -4 | -7 | 0
SMILES | CHRM4 antagonist | M5 antag | CHRM4 PAM | CHRM5 PAM | M5 ag | M4 ag
O=C(CSc1ccc(-c2ccccn2)nn1)c1ccccc1 | -10 | 5 | -11 | -3 | -3 | 7
CCCCN(C(=O)c1ccc(C)o1)c1c(N)n(CC(C)C)c(=O)[nH]c1=O | -2 | 13 | -2 | -8 | -2 | 0
COc1ccc(C2=Nn3c(nnc3-c3ccccc3F)SC2)cc1OC1CCCC1 | 29* | 12 | -9 | -32 | -10 | 6
Cc1ccc(NC(=O)c2snc3ccc(Cl)cc23)cc1C | -3 | 31* | 9 | -12 | -7 | 2
CCN(CC)C(=O)N1c2ccccc2C=Cc2ccccc21 | 4 | -1 | -8 | -9 | -8 | -3
O=C(NCc1nnc(SC/C=C/c2ccccc2)o1)c1ccco1 | 0 | 6 | -4 | 2 | 1 | 1
CC(C)C[C@H]1CNC(=S)N1CC1CCN(CC2CCCC2)CC1 | -7 | -3 | -6 | -15 | -3 | 0
OC(c1cccc(OCc2ccccc2)c1)c1nnc(-c2ccccc2)o1 (stereo not given) | 18 | 28* | -13 | -26 | 1 | 14
Cc1cccc2cc(CN(CCN(C)C)C(=S)Nc3ccccc3)c(=O)[nH]c12 | -7 | -8 | 36* | 24* | 11 | 2
COc1ccc(C(C#N)=Cc2ccc(N(C)CCC#N)cc2)cc1 | 11 | 28* | -7 | -16 | 3 | 5
CN1C(=O)C(O)(CC(=O)c2ccncc2)c2ccccc21 (stereo not given) | -9 | -6 | 19* | 17 | -1 | 2
Cc1ccc(S(=O)(=O)N2CCN(C(=O)CSc3ccccn3)CC2)c(C)c1 | -1 | 0 | 0 | -2 | -1 | 2
O=C1NCC(COCC2CC=CCC2)O1 (stereo not given) | 17 | -1 | 28* | 4 | 2 | 2
CCc1ccc(N/C(SCc2cccc(F)c2)=C(/C#N)C(=O)NCc2ccco2)cc1 | 5 | 7 | -6 | -1 | 0 | 1
COc1ccc2c3c([nH]c2c1)[C@H]1C[C@H]2[C@H](C[C@@H](O)[C@H](OC)[C@H]2C(=O)O)CN1CC3 | 46* | 15 | -16 | -18 | 1 | 2
COc1ccc(C2CC(=O)c3cnn(-c4nc(C)cc(C)n4)c3C2)cc1OC (stereo not given) | 24 | 20 | 11 | 44* | 7 | 6
CCN(CC)CCCN(C(=O)c1ccc(F)cc1)c1nc(-c2ccc(OC)cc2)cs1 | 46* | 4 | 59* | 1 | -14 | 16
O=C(CN1CCN(C(c2ccccc2)c2ccccc2)CC1)N1CCOCC1 | 37* | 24 | -16 | -14 | -5 | 2
